Results taken from ChEMBL document CHEMBL2331188, “Synthesis and biochemical activities of antiproliferative amino acid and phosphate derivatives of microtubule-disrupting β-lactam combretastatins” (Eur J Med Chem, 2013).
≈ marks a conversion by molar mass, not a printed value. Each block holds one compound with its values, some of them ahead of it. Calls of active or inactive are those of the source. The rule behind the calls is not given here.

Columns and labels:
MCF7 [1] = test: Antiproliferative activity against human MCF7 cells assessed as inhibition of cell growth after 72 hrs by MTT assay; assay type: functional, cell-based; details: MCF7, 72 h
Method in brief: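 MCF-7 cells in MEM with 10% FBS, 2 mM L-glutamine, penicillin/streptomycin and 1% non-essential amino acids. Seeded at 2.5 × 10⁴ cells/mL, grown 24 h at 37 °C, then dosed from ethanol stocks over 1 nM–100 µM for 72 h; vehicle was ethanol 1% v/v. Read-out was MTT at 1 mg/mL for 2 h, solubilised in DMSO, absorbance relative to control as 100% viability. Triplicate; mean ± S.E.M of at least three experiments.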

MCF7 [2] = test: Induction of cell cycle arrest in human MCF7 cells assessed as accumulation of cells in G2/M phase at 100 nM after 48 hrs by propidium iodide staining based flow cytometry; assay type: functional
Method in brief: (§1)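 MCF-7 cells seeded at 1 × 10⁵ cells/cm³ and treated after 24 h for 48 h; vehicle was 1% ethanol v/v. Cells were fixed in 70% ethanol:PBS overnight at −20 °C, then stained with RNase 0.5 mg/mL and propidium iodide 0.15 mg/mL for 30 min at 37 °C. Analysed by flow cytometry, at least 10,000 gated cells, sub-diploid counted as sub-G1. Mean ± SEM of at least three experiments; one-way ANOVA with Bonferroni test.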

MCF7 [3] = test: Induction of cell cycle arrest in human MCF7 cells assessed as accumulation of cells in sub-G1 phase at 100 nM after 48 hrs by propidium iodide staining based flow cytometry; assay type: functional; method in brief: as §1
Bos taurus [4] = organism: Bos taurus; test: Inhibition of bovine brain tubulin polymerization at 10 uM measured every 30s for 60 mins by spectrophotometric analysis
[5] = Aqueous solubility of the compound after 24 hrs by HPLC analysis; assay type: physicochemical; details: aqueous medium
Method in brief: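 Compound was shaken in water at 300 shakes/min for 24 h, then filtered. The filtrate was quantified by HPLC on a C18 column with acetonitrile/water 70:30 at 1 mL/min, detection at 254 nm. The value is the maximum of n = 3.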

MCF7 [6] = test: Induction of mitotic catastrophe in human MCF7 cells at 100 nM after 16 hrs by immunofluorescence analysis; assay type: functional, cell-based
Method in brief: (§2)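 MCF-7 cells seeded at 1 × 10⁵ per well on chamber slides and treated 16 h; vehicle was 1% ethanol v/v. Fixed in methanol at −20 °C for 30 min and blocked in 5% BSA/PBST. Stained with anti-α-tubulin DM1A (1:20) and then FITC anti-mouse (1:100), each 1 h at room temperature, with DAPI counterstain. Imaged by confocal microscopy; three separate experiments.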

MCF7 [7] = test: Induction of microtubule depolymerization in human MCF7 cells assessed as complete loss of microtubule formation at 100 nM after 16 hrs by immunofluorescence analysis; assay type: cell-based; method in brief: as §2
[8] = Inhibition of bovine brain tubulin polymerization measured every 30s for 30 mins by spectrophotometric analysis; parameters: species or system Bos taurus
Bos taurus [9] = organism: Bos taurus; test: Inhibition of bovine brain tubulin polymerization measured every 30s for 60 mins by spectrophotometric analysis
MCF7 [10] = test: Induction of cell cycle arrest in human MCF7 cells assessed as accumulation of cells in G2/M phase at 1 uM after 48 hrs by propidium iodide staining based flow cytometry; assay type: functional; method in brief: as §1
MCF7 [11] = test: Induction of cell cycle arrest in human MCF7 cells assessed as accumulation of cells in sub-G1 phase at 1 uM after 48 hrs by propidium iodide staining based flow cytometry; assay type: functional; method in brief: as §1
MCF7 [12] = test: Induction of mitotic catastrophe in human MCF7 cells at 1 uM after 16 hrs by immunofluorescence analysis; assay type: functional, cell-based; method in brief: as §2
MCF7 [13] = test: Induction of microtubule depolymerization in human MCF7 cells assessed as complete loss of microtubule formation at 1 uM after 16 hrs by immunofluorescence analysis; assay type: cell-based; method in brief: as §2
[14] = Half life in human plasma at pH 4 to 9; assay type: ADME, cell-free
[15] = Solubility in human plasma; assay type: ADME, cell-free
Colon 26 = test: Antiproliferative activity against mouse Colon 26 cells assessed as inhibition of cell growth; assay type: functional, cell-based
[16] = Solubility in human plasma at pH 7.2 to 7.5; assay type: ADME, cell-free

Compound: COc1ccc([C@H]2[C@H](c3ccccc3)C(=O)N2c2cc(OC)c(OC)c(OC)c2)cc1OP(=O)(O)O
- Activity (MCF7 [2]): Active
- Activity (MCF7 [3]): Active
- inhibition (Bos taurus [4]): inactive
- IC50 (MCF7 [1]): 71 nM
- solubility at 24 h [5]: 300 µg/mL (≈ 582 µM)

Compound: COc1ccc([C@H]2[C@H](c3ccc(NC(=O)[C@@H](N)Cc4ccccc4)cc3)C(=O)N2c2cc(OC)c(OC)c(OC)c2)cc1
- Activity (MCF7 [2]): Active
- Activity (MCF7 [3]): Active
- Activity (MCF7 [6]): Active
- Activity (MCF7 [7]): Active
- IC50 [8]: 2400 nM
- inhibition (Bos taurus [9]): Dose-dependent effect
- IC50 (MCF7 [1]): 27 nM
- solubility at 24 h [5]: 140 µg/mL (≈ 241 µM)

Compound: COc1ccc([C@H]2[C@H](c3ccc(NC(=O)CN)cc3)C(=O)N2c2cc(OC)c(OC)c(OC)c2)cc1
- IC50 (MCF7 [1]): 91 nM
- half-life [14]: > 24 h
- solubility at 24 h [5]: 60 µg/mL (≈ 122 µM)

Compound: COc1ccc([C@H]2[C@H](c3ccc(NC(=O)[C@@H](N)CO)cc3)C(=O)N2c2cc(OC)c(OC)c(OC)c2)cc1
- IC50 (MCF7 [1]): 860 nM

Compound: COc1ccc([C@H]2[C@H](c3ccc(NC(=O)[C@H](C)N)cc3)C(=O)N2c2cc(OC)c(OC)c(OC)c2)cc1
- IC50 (MCF7 [1]): 35 nM

Compound: COc1ccc([C@H]2[C@H](c3ccc(NC(=O)[C@@H](N)CCCCN)cc3)C(=O)N2c2cc(OC)c(OC)c(OC)c2)cc1
- IC50 (MCF7 [1]): 690 nM

Compound: COc1ccc(/C=C\c2cc(OC)c(OC)c(OC)c2)cc1N
- solubility [15]: 3300 µg/mL (≈ 10500 µM)

Compound: COc1ccc([C@H]2[C@H](c3ccc(O)cc3)C(=O)N2c2cc(OC)c(OC)c(OC)c2)cc1O
- half-life [14]: > 24 h

Compound: COc1ccc(/C=C\c2cc(OC)c(OC)c(OC)c2)cc1NC(=O)[C@@H](N)CO [OMBRABULIN]
- IC50 (Colon 26): 27.2 nM
- solubility [16]: 110 µg/mL (≈ 273 µM)
- solubility [15]: 3300 µg/mL (≈ 8200 µM)

Compound: COc1ccc([C@H]2[C@H](c3ccc(NC(=O)[C@@H](N)C(C)C)cc3)C(=O)N2c2cc(OC)c(OC)c(OC)c2)cc1
- IC50 (MCF7 [1]): 50 nM
- solubility at 24 h [5]: 4 µg/mL (≈ 7.5 µM)

The next lines start with results.

- IC50 (MCF7 [1]): 1100 nM
Compound: COc1ccc([C@H]2[C@H](c3ccccc3)C(=O)N2c2cc(OC)c(OC)c(OC)c2)cc1NC(=O)CN

- IC50 (MCF7 [1]): 1130 nM
Compound: COc1ccc([C@H]2[C@H](c3ccccc3)C(=O)N2c2cc(OC)c(OC)c(OC)c2)cc1NC(=O)[C@@H](N)Cc1ccccc1

- IC50 [8]: 5200 nM
- inhibition (Bos taurus [9]): Dose-dependent effect
- IC50 (MCF7 [1]): 460 nM
- half-life [14]: > 24 h
- solubility at 24 h [5]: 110 µg/mL (≈ 206 µM)
Compound: COc1ccc([C@H]2[C@H](c3ccccc3)C(=O)N2c2cc(OC)c(OC)c(OC)c2)cc1NC(=O)[C@@H](N)C(C)C
- Activity (MCF7 [10]): Active
- Activity (MCF7 [11]): Active
- Activity (MCF7 [12]): Active
- Activity (MCF7 [13]): Active

- IC50 (MCF7 [1]): 760 nM
- solubility at 24 h [5]: 370 µg/mL (≈ 732 µM)
Compound: COc1ccc([C@H]2[C@H](c3ccccc3)C(=O)N2c2cc(OC)c(OC)c(OC)c2)cc1NC(=O)[C@H](C)N

- IC50 (MCF7 [1]): 780 nM
- solubility at 24 h [5]: 200 µg/mL (≈ 383 µM)
Compound: COc1ccc([C@H]2[C@H](c3ccccc3)C(=O)N2c2cc(OC)c(OC)c(OC)c2)cc1NC(=O)[C@@H](N)CO

- IC50 (MCF7 [1]): 9800 nM
Compound: COc1ccc([C@H]2[C@H](c3ccccc3)C(=O)N2c2cc(OC)c(OC)c(OC)c2)cc1NC(=O)[C@@H](N)CCCCN

- half-life [14]: > 24 h
Compound: COc1ccc([C@H]2[C@H](c3ccc(N)cc3)C(=O)N2c2cc(OC)c(OC)c(OC)c2)cc1

- half-life [14]: > 24 h
Compound: COc1ccc([C@H]2[C@H](c3ccccc3)C(=O)N2c2cc(OC)c(OC)c(OC)c2)cc1N

- IC50 (MCF7 [1]): 1100 nM
- solubility at 24 h [5]: 110 µg/mL (≈ 201 µM)
Compound: CC[C@H](C)[C@H](N)C(=O)Nc1cc([C@H]2[C@H](c3ccccc3)C(=O)N2c2cc(OC)c(OC)c(OC)c2)ccc1OC

- IC50 (MCF7 [1]): 20 nM
- solubility at 24 h [5]: 450 µg/mL (≈ 863 µM)
Compound: COc1ccc([C@H]2[C@H](c3cccs3)C(=O)N2c2cc(OC)c(OC)c(OC)c2)cc1OP(=O)(O)O
- Activity (MCF7 [2]): Active
- Activity (MCF7 [3]): Active
- Activity (MCF7 [6]): Active
- Activity (MCF7 [7]): Active

- IC50 (MCF7 [1]): 740 nM
Compound: COc1ccc([C@H]2[C@H](c3ccccc3)C(=O)N2c2cc(OC)c(OC)c(OC)c2)cc1NC(=O)[C@@H](N)Cc1ccc(O)cc1

- inhibition (Bos taurus [4]): inactive
- IC50 (MCF7 [1]): 22 nM
- half-life [14]: > 24 h
- solubility at 24 h [5]: 140 µg/mL (≈ 263 µM)
Compound: COc1ccc([C@H]2[C@H](c3ccc(O)cc3)C(=O)N2c2cc(OC)c(OC)c(OC)c2)cc1OP(=O)(O)O
- Activity (MCF7 [2]): Active
- Activity (MCF7 [3]): Active
- Activity (MCF7 [6]): Active
- Activity (MCF7 [7]): Active
